Laboratory results published in ChEMBL document CHEMBL4184319, “Fluorescent-Labeled Selective Adenosine A2B Receptor Antagonist Enables Competition Binding Assay by Flow Cytometry” (J Med Chem, 2018).

Key:
[1] = molecular target: Adenosine receptor A2a (Rattus norvegicus, UniProt P30543); experiment: Displacement of [3H]MSX-2 from adenosine A2A receptor in rat brain striatal membranes after 30 mins by liquid scintillation counting method; assay type: cell membranes, Striatum, Membrane
In short: (§1)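 [³H]MSX-2 (1 nM) used with rat striatal or human A2A-HEK membranes, 30 min at rt. Membranes pre-incubated 10-15 min with ADA 0.12 IU/mL. DMSO 2.5 % final. GF/B filtration, then scintillation counting. Curves used 6-7 concentrations over 3 log units. At least three experiments, in duplicate (human) or triplicate (rat).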

[2] = molecular target: T1, Adenosine receptor A2b (Homo sapiens, UniProt P29275); experiment: Antagonist activity at recombinant human adenosine A2B receptor expressed in CHO cell membranes assessed as inhibition of NECA-induced cAMP accumulation preincubated for 1 hr followed by NECA induction measured after 5 mins in presence of [3H]cAMP and bovine cAMP-binding protein by liquid scintillation counting method; assay type: functional
T1 sequence (P29275 whole entry): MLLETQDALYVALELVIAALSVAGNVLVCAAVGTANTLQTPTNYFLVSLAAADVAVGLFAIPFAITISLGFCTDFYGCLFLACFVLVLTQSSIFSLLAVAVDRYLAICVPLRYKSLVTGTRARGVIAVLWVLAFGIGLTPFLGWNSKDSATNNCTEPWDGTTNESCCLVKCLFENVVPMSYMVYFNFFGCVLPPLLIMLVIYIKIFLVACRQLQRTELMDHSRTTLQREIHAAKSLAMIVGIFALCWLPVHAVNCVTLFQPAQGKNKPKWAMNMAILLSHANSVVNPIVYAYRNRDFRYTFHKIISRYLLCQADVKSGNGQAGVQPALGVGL
In short: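 CHO cells stably expressing human A2BAR, pre-incubated with antagonist dilutions for 1 h at 37°C, then stimulated with NECA (10 µM final) for 5 min at 37°C. Reaction stopped with hot (90 °C) lysis solution (4 mM EDTA, 0.01 % Triton X100). cAMP quantified by radioactive competition with [³H]cAMP and bovine adrenal cAMP-binding protein. Response expressed as % of NECA response without antagonist. Means ± SEM, three independent experiments in duplicate.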

[3] = molecular target: T2, Adenosine receptor A3 (Homo sapiens, UniProt P0DMS8); experiment: Displacement of [3H]PSB-11 from recombinant human adenosine A3 receptor expressed in CHO cell membranes after 45 mins by liquid scintillation counting method
T2 sequence (P0DMS8 whole entry): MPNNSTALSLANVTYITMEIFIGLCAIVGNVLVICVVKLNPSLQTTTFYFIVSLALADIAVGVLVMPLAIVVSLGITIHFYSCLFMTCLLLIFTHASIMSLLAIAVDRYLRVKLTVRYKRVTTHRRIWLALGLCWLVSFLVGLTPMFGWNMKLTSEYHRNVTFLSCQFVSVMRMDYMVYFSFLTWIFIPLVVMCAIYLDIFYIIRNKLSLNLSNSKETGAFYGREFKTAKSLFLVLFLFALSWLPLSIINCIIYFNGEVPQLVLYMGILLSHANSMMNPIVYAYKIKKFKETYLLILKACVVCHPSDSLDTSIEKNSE
In short: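 Human A3-CHO membranes incubated with [³H]PSB-11 (1 nM) for 45 min at rt, after 10-15 min pre-incubation with ADA 0.12 IU/mL. Nonspecific binding defined with 100 µM R-PIA. DMSO 2.5 % final. GF/B filtration, then scintillation counting. Curves used 6-7 concentrations over 3 log units. At least three experiments in duplicate.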

[4] = molecular target: T3, Adenosine receptor A1 (Rattus norvegicus, UniProt P25099); experiment: Displacement of [3H]CCPA from adenosine A1 receptor in rat brain cortical membranes after 90 mins by liquid scintillation counting method; assay type: cell membranes
T3 sequence (P25099 whole entry): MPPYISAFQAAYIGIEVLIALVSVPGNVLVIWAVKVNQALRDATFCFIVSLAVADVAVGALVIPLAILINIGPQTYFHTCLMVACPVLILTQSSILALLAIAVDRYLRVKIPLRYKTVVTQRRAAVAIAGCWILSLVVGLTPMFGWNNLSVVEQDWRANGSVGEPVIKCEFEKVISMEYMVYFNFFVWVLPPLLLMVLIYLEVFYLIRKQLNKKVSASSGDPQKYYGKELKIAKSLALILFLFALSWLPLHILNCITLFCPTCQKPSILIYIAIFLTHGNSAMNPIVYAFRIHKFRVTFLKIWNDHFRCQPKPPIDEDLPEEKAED
In short: (§2)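 [³H]CCPA (1 nM) used with rat brain cortical or human A1-CHO membranes, 90 min at rt. Membranes pre-incubated 10-15 min with ADA 0.12 IU/mL. Nonspecific binding defined with 10 µM CADO. Compounds dissolved in DMSO, 2.5 % final. Filtration on GF/B filters with ice-cold Tris-HCl washes, then scintillation counting. Curves used 6-7 concentrations spanning 3 log units. At least three experiments, in duplicate (human) or triplicate (rat).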

[5] = molecular target: T1, Adenosine receptor A2b; experiment: Displacement of [3H]PSB-603 from recombinant human adenosine A2B receptor expressed in CHO cell membranes after 75 mins by liquid scintillation counting method
In short: (§3)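 [³H]PSB-603 (0.3 nM) used with CHO membranes expressing human, mouse or rat A2BAR, 75 min at rt. Membranes pre-incubated 10-15 min with ADA 0.12 IU/mL. Nonspecific binding defined with 10 µM DPCPX. DMSO 2.5 % final. Filtration on GF/B with ice-cold 50 mM Tris-HCl pH 7.4 containing 0.1 % BSA, then scintillation counting. Curves used 6-7 concentrations over 3 log units. At least three experiments.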

[6] = Selectivity ratio of Ki for adenosine A2A receptor in rat brain striatal membranes to Ki for recombinant human adenosine A2B receptor expressed in CHO cell membranes; assay type: cell-based
[7] = species: Homo sapiens; experiment: Selectivity ratio of Ki for recombinant human adenosine A2A receptor expressed in HEK cell membranes to Ki for recombinant human adenosine A2B receptor expressed in CHO cell membranes; assay type: cell-based
[8] = molecular target: T4, Adenosine receptor A1 (Homo sapiens, UniProt P30542); experiment: Displacement of [3H]CCPA from recombinant human adenosine A1 receptor expressed in CHO cell membranes after 90 mins by liquid scintillation counting method; in short: as §2
T4 sequence (P30542 whole entry): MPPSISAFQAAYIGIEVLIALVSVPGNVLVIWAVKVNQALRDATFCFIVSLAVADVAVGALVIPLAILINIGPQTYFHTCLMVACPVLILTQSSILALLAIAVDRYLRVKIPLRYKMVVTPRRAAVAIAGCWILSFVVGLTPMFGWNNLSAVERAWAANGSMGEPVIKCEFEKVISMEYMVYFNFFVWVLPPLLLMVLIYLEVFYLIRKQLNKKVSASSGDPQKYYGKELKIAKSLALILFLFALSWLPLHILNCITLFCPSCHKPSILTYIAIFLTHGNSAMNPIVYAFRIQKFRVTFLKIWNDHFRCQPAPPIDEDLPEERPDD

[9] = molecular target: Adenosine receptor A2a (Homo sapiens, UniProt P29274); experiment: Displacement of [3H]MSX-2 from recombinant human adenosine A2A receptor expressed in HEK cell membranes after 30 mins by liquid scintillation counting method
In short: as §1, with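 “IU/mL. Nonspecific binding defined with 10 µM CGS15943.” for “IU/mL.”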

[10] = species: Homo sapiens; experiment: Selectivity ratio of Ki for recombinant human adenosine A3 receptor expressed in CHO cell membranes to Ki for recombinant human adenosine A2B receptor expressed in CHO cell membranes; assay type: cell-based
[11] = molecular target: T1, Adenosine receptor A2b; experiment: Displacement of PSB-12105 from recombinant human adenosine A2B receptor expressed in CHO cell membranes preincubated for 30 mins followed by PSB-12105 addition measured after 20 mins by flow cytometric method; assay type: cell-based
In short: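 Live CHO-hA2B cells were pre-treated with ADA (2 U/mL, 2 h, 37°C), detached with 5 mM EDTA, and resuspended in HBSS with 2 U/mL ADA at 2.5×10^5 cells/well in 96-well format. Antagonists pre-incubated 30 min at 37°C, then fluorescent ligand (100 nM) added for 20 min at 37°C. 3-5 independent experiments in duplicate.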

[12] = molecular target: T5, Adenosine receptor A2b (Mus musculus, UniProt Q60614); experiment: Displacement of [3H]PSB-603 from recombinant mouse adenosine A2B receptor expressed in CHO cell membranes after 75 mins by liquid scintillation counting method; in short: as §3
T5 sequence (Q60614 whole entry): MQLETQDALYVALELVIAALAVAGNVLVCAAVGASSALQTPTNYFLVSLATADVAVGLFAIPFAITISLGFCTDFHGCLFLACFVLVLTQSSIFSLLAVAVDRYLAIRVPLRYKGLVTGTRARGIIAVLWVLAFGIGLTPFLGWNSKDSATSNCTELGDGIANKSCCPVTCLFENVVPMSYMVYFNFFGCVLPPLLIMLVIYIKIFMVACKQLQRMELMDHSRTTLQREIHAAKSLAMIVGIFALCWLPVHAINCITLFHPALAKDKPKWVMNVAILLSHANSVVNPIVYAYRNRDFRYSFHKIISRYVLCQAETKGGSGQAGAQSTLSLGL

Adenosine receptor A2a (Rattus norvegicus, UniProt P30543), sequence (P30543 whole entry): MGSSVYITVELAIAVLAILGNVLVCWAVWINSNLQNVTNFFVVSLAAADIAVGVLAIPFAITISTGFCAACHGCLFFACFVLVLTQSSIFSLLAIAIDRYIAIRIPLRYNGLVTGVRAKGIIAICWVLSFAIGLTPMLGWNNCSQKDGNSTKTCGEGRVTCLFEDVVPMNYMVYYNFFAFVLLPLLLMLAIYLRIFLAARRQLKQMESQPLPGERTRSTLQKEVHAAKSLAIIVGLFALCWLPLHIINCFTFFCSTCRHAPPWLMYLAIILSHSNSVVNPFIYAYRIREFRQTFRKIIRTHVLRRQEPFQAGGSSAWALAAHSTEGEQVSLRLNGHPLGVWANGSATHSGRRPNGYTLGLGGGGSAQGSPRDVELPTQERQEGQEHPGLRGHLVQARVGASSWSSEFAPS
Adenosine receptor A2a (Homo sapiens, UniProt P29274), sequence (P29274 whole entry): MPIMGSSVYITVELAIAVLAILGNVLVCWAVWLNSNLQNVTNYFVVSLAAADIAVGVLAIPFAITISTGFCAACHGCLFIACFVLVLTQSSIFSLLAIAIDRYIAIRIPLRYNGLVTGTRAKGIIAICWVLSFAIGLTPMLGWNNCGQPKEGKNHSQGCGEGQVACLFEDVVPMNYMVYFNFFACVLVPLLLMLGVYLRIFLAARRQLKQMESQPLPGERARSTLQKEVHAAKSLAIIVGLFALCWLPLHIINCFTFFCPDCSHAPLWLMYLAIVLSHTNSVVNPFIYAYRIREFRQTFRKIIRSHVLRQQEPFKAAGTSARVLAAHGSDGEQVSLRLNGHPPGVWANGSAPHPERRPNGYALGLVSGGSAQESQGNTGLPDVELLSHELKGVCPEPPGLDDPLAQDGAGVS

| SMILES | Ki [1] [nM] | IC50 [2] [nM] | Ki [3] [nM] | Ki [4] [nM] | Ki [5] [nM] | Ki [8] [nM] | Ki [9] [nM] | IC50 [11] [nM] | Ki [12] [nM] | Ratio Ki [6] | Ratio Ki [7] | Ratio Ki [10] |
| --- | --- | --- | --- | --- | --- | --- | --- | --- | --- | --- | --- | --- |
| CCCN1C(=O)N=C2N=C(c3ccc(S(=O)(=O)N4CCN(Cc5ccccc5)CC4)cc3)N=C2C1=O | – | – | – | – | – | – | – | 23.5 | – | – | – | – |
| Cn1c(=O)c2c(ncn2C)n(C)c1=O [CAFFEINE] | – | – | – | – | – | – | – | – | 23000 | – | – | – |
| CCCN1C(=O)N=C2N=C(c3ccc(S(=O)(=O)N4CCN(Cc5ccc(Cl)cc5)CC4)cc3)N=C2C1=O | – | – | – | – | – | – | – | 1.06 | – | – | – | – |

The next lines start with results.

| Ki [1] [nM] | IC50 [2] [nM] | Ki [3] [nM] | Ki [4] [nM] | Ki [5] [nM] | Ki [8] [nM] | Ki [9] [nM] | IC50 [11] [nM] | Ki [12] [nM] | SMILES | Ratio Ki [6] | Ratio Ki [7] | Ratio Ki [10] |
| --- | --- | --- | --- | --- | --- | --- | --- | --- | --- | --- | --- | --- |
| > 10000 | 174 | 2990 | 35.3 | 27.9 | – | – | – | – | CCCn1c(=O)[nH]c2nc(-c3ccc(OCC(=O)NCCCc4ccccc4)cc3)[nH]c2c1=O | > 150 | – | – |
| > 10000 | – | ≥ 10000 | 227 | 7.82 | > 10000 | 1600 | – | – | CCCn1c(=O)[nH]c2nc(-c3ccc(OCC(=O)NCCCCCCCCCCC4=C5C(C)=CC(C)=[N+]5[B-](F)(F)n5c(C)cc(C)c54)cc3)[nH]c2c1=O | > 150 | > 150 | – |
| > 10000 | 135 | 266 | 27.2 | 7 | – | – | – | – | CCCn1c(=O)[nH]c2nc(-c3ccc(OCC(=O)NCc4ccccc4)cc3)[nH]c2c1=O | > 150 | – | 38 |
| 498 | – | 1410 | 29.6 | 3.3 | – | – | – | – | CCCn1c(=O)[nH]c2nc(-c3ccc(OCC(=O)NCCCCc4ccccc4)cc3)[nH]c2c1=O | > 150 | – | – |
| > 10000 | 141 | > 10000 | 7.85 | 7.45 | – | – | – | – | CCCn1c(=O)[nH]c2nc(-c3ccc(OCC(=O)NCCc4ccccc4)cc3)[nH]c2c1=O | > 150 | – | – |
